Many of the other results were omitted from the sample, so hits are more common in it than they were.
zfTRPN1 agonist: agonists of zebrafish TRPN1 channel; HEK293 zebrafish TRPN1-YFP, Fluo-8 calcium fluorescence; 100% = response to 87 µM carbachol; activation, % at 3 µM; 220,000 tested, 0.18% active; AID 1424;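 active = activation above its plate's cutoff, the mean activation of test wells on that plate plus 3 SD, cut at about 19% in these data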;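 also: 0% = DMSO alone and 100% = 87 µM carbachol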
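Material: zebrafish TRPN1-YFP in HEK293 cells. Doses: one dose of 3 µM, 0.3% DMSO. Incubation: dye 1 h 37 °C plus 30 min RT. Measured by: intracellular calcium fluorescence with Fluo-8.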
TRPML3 ag: agonists of human TRPML3 channel | Q8TDD5 | HEK293 TRPML3-YFP, Fluo-8 calcium fluorescence; 100% = the carbachol control signal | activation, % at 3 µM | 220,000 tested, 0.29% active;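 active = activation above its plate's cutoff, the mean activation of the plate's test wells plus 3 SD, cut at about 12% in these data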;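 also: 0% = DMSO only wells and 100% = carbachol wells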
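Test system: TRPML3-YFP stable HEK293 cells. Doses: single point at 3 µM. Incubation: dye loading 1 h 37 °C then 30 min ambient, 125 s read. Signal: Fluo-8 calcium dye fluorescence, ex 470-495, em 515-575 nm. Measure: percent activation from peak-to-basal fluorescence ratio, scaled between DMSO and carbachol.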
ABCB1 block: human ABCB1 inhibition, ABCG2 as counter-screen; CCRF-Adr cells, JC-1 efflux, flow cytometry; inhibition, % at 6.6 µM; 190,000 tested, 0.067% active; in the data active = inhibition above about 40%;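 also: 0% = vehicle and 100% = reference inhibitor; higher value means more JC-1 retained so stronger ABCB1 efflux block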
ABCG2 block: blocks JC-1 efflux by human ABCG2 transporter; Q9UNQ0; IgMXP3 cells, flow cytometry; inhibition, % at 6.6 µM; 190,000 tested, 0.1% active;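 active = inhibition above 80%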;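 also: 0% = DMSO and 100% = nicardipine control wells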
Target sequence (Q9UNQ0 whole entry, looked up): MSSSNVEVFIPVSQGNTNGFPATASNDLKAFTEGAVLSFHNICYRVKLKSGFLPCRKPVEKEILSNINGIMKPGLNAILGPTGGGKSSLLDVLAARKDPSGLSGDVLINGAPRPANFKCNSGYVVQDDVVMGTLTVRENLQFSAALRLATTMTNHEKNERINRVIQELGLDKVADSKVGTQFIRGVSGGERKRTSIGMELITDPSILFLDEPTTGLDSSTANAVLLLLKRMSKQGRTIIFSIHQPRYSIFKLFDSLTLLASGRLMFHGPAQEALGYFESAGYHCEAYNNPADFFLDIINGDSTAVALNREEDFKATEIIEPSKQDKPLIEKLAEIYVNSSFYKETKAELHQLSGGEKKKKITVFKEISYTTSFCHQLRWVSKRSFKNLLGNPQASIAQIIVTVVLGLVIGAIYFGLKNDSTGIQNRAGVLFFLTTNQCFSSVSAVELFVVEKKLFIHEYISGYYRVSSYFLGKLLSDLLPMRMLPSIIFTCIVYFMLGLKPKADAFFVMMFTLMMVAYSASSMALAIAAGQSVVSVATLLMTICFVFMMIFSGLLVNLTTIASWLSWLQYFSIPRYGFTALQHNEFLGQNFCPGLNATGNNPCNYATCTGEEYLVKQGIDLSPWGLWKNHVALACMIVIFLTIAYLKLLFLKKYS
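Test system: ABCG2 IgMXP3 and barcoded ABCB1 CCRF-Adr cell mix; Schedule: cells with compound and JC-1, 10 min at 25 °C, rotating, no wash; Technique: flow cytometry of retained JC-1 fluorescence; Measure: % inhibition of efflux relative to nicardipine and DMSO; Controls: nicardipine high and DMSO low controls.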
ROMK mod: modulators of human ROMK potassium channel. 130,000 tested, 2% active. AID 1918. B-score at 10 µM. Tet-inducible ROMK, thallium flux fluorescence; actives lie on both sides;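 active = signal ratio slope over the read window, or its plate-corrected B-score, at least 3 SD from the plate mean, either direction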;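 also: B-score of the F/F0 ratio slope over 7 to 12 s after thallium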
Calb biofilm kill: mixture kills Candida albicans biofilm cells; 120,000 tested, 0.02% active; inhibition, % at 7.6 µM; C. albicans biofilm persisters + clotrimazole, fluorescence viability; primary screen in compound mixtures of four per well;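 also: compounds exposed to preformed 24 h biofilms for 48 h; 0% = untreated biofilm control and 100% = clotrimazole plus chlorhexidine kill blank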
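Assay system: C. albicans biofilms / Medium: RPMI/MOPS medium, pH 7.0 / Schedule: biofilm formation 24 h, compound exposure 48 h, 37 °C / Measured by: Alamar Blue fluorescence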
Starred values were filed as active, the others as inactive.

For CCOC(=O)C(C)/C(C)=N/NC(N)=S (centres undefined) the results were zfTRPN1 agonist 1, TRPML3 ag 1, ABCB1 block 0, ABCG2 block 2, ROMK mod 0.017 and Calb biofilm kill 9.
`CC(C)c1nnc(N2C(=O)C(O)=C(C(=O)c3cccs3)C2c2ccccc2)s1` (centres undefined) gave zfTRPN1 agonist 183*, TRPML3 ag 114*, ABCB1 block 0, ABCG2 block 0, ROMK mod -2.4 and Calb biofilm kill 13.
For CCCNC(=O)c1ccc2snnc2c1 the results were zfTRPN1 agonist 1, TRPML3 ag 0, ABCB1 block 0, ABCG2 block 0, ROMK mod 0.34 and Calb biofilm kill 14.
Screening Cc1ccc(S(=O)(=O)/N=C/c2cc(Br)ccc2O)cc1 returned zfTRPN1 agonist 1, TRPML3 ag 1, ABCB1 block 0, ABCG2 block -2, ROMK mod 0.76 and Calb biofilm kill 11.
For CC(C)/C=C1\CC/C(=C\c2ccc(N(C)C)cc2)C1=O the results were zfTRPN1 agonist 22*, TRPML3 ag 8, ABCB1 block 12, ABCG2 block 43 and Calb biofilm kill 8.
CCCC(=O)N1CCN(c2ccc([N+](=O)[O-])c(NC(C)c3ccccc3)c2)CC1 (centres undefined) was read as zfTRPN1 agonist -3, TRPML3 ag -2, ABCB1 block 4, ABCG2 block 13 and ROMK mod -5.3*.
Screening C=CCn1c(CSCc2ccc(Cl)cc2)nnc1SCC(=O)NCc1ccccc1 returned zfTRPN1 agonist 3, TRPML3 ag 1, ABCB1 block 1, ABCG2 block 3 and ROMK mod -3*.
Screening COC(=O)[C@@]1(Cc2ccc(OC)cc2)[C@@H]2C(=CC(=O)[C@H]2CC(=O)C(=O)N(C)C)CN1C(=O)c1ccccc1 returned zfTRPN1 agonist 1, TRPML3 ag 1, ABCB1 block 2, ABCG2 block 1, ROMK mod -2.4 and Calb biofilm kill 10.
Screening COc1cc(/C=C(\C#N)c2nc3ccccc3n2C)cc(OC)c1O returned zfTRPN1 agonist 37*, TRPML3 ag 17*, ABCB1 block 0, ABCG2 block 1, ROMK mod -4.1* and Calb biofilm kill 13.
For COC(=O)c1ccc2c(c1)C(C)(C)C(/C=C/c1ccc(O)cc1)=[N+]2C the results were zfTRPN1 agonist 7, TRPML3 ag 5, ABCB1 block 0 and ABCG2 block 1.
For Nc1ccc2c(c1)Cc1cc([N+](=O)[O-])ccc1-2 the results were zfTRPN1 agonist 13, TRPML3 ag 15*, ABCB1 block 1, ABCG2 block 14, ROMK mod -1.3 and Calb biofilm kill 12.
`CCN1C(=O)/C(=C/N(C(C)=O)c2ccccc2)N(c2ccccc2)C1=S` gave zfTRPN1 agonist -1, TRPML3 ag 0, ABCB1 block 2, ABCG2 block 3 and ROMK mod -3.8*.
For O=C(NNC(=S)Nc1ccc(Cl)c(Cl)c1)c1cccc([N+](=O)[O-])c1 the results were zfTRPN1 agonist 2, TRPML3 ag -1, ROMK mod 3* and Calb biofilm kill 22.
`Cc1ccc(NCc2n[nH]c(=S)n2-c2ccccc2)c(C)c1` gave zfTRPN1 agonist 1, TRPML3 ag 0, ABCB1 block -1, ABCG2 block -2, ROMK mod 0.077 and Calb biofilm kill 11.
`O=C(Nc1nc(-c2cc(F)ccc2F)cs1)c1ccccn1` gave zfTRPN1 agonist 0, TRPML3 ag 1, ABCB1 block 0, ABCG2 block 2, ROMK mod 1.3* and Calb biofilm kill 7.
`COC(=O)[C@@]1(Cc2ccc(F)cc2)[C@H]2c3cc(C(=O)N(C)C)n(CCc4ccccn4)c3C[C@H]2CN1C(=O)c1ccccc1` gave zfTRPN1 agonist 8, TRPML3 ag 5, ABCB1 block 7, ABCG2 block 0, ROMK mod -0.34 and Calb biofilm kill 15.
COc1ccc(C(NC(=O)c2ccccc2F)NC(=O)c2ccccc2F)cc1 was read as zfTRPN1 agonist 1, TRPML3 ag 0, ABCB1 block 1, ABCG2 block 8 and Calb biofilm kill 18.
For CN(C)c1ccc(/C=N/NC(=O)c2ccc3nc[nH]c3c2)cc1 the results were zfTRPN1 agonist 1, TRPML3 ag 1, ROMK mod 0.55 and Calb biofilm kill 4.
Screening O=C(O)COc1ccccc1/C=N/NC(=O)c1cc2ccccc2cc1O returned zfTRPN1 agonist 2, TRPML3 ag 1 and Calb biofilm kill 5.
`Cc1ccc2cc(/C=C3\N=C(c4ccccc4)OC3=O)c(N3CCOCC3)nc2c1` gave zfTRPN1 agonist 1, TRPML3 ag 1, ABCB1 block 2, ABCG2 block 9 and ROMK mod -5.9*.
O=C(Nc1ccccc1)Nc1ccc2snnc2c1 was read as zfTRPN1 agonist 21*, TRPML3 ag 11, ABCB1 block 0, ABCG2 block 2, ROMK mod -0.27 and Calb biofilm kill 18.
CN=C(C)/C(C(=O)OC)=C(/O)c1ccc(Cl)cc1Cl was read as zfTRPN1 agonist 0, TRPML3 ag 0 and Calb biofilm kill 14.
COC(=O)CSc1nc(C)cc(C)c1C#N was read as zfTRPN1 agonist 0, TRPML3 ag 0, ABCB1 block 0, ABCG2 block 1, ROMK mod 0.58 and Calb biofilm kill 11.
For CCCCn1c(=O)[nH]c2nc3cc(N)ccc3nc2c1=O the results were zfTRPN1 agonist 42*, TRPML3 ag 30*, ABCB1 block 0, ABCG2 block 13 and Calb biofilm kill 5.
Screening CCCOc1ccc(C(=O)NNC(=S)NC(=O)c2ccco2)cc1 returned zfTRPN1 agonist 44*, TRPML3 ag 41* and Calb biofilm kill 22.
For CO/N=C(/CS(=O)(=O)Cc1ccccc1Cl)c1ccc(Cl)cc1Cl the results were zfTRPN1 agonist -1, TRPML3 ag 0, ABCB1 block 1 and ABCG2 block 2.
Screening CCC(=O)N1c2ccc(S(=O)(=O)CCC(=O)Nc3nccs3)cc2CC1C (centres undefined) returned zfTRPN1 agonist 1, TRPML3 ag 0, ABCB1 block 1, ABCG2 block 6 and ROMK mod 5.6*.
Cc1ccc(C(=O)NNC(=S)NC(=O)COc2ccccc2)cc1 was read as zfTRPN1 agonist 0, TRPML3 ag 0, ABCB1 block 0, ABCG2 block -1 and ROMK mod 6.6*.
Screening CCc1sc(/C=C(/C#N)C(N)=S)cc1[N+](=O)[O-] returned zfTRPN1 agonist -1, TRPML3 ag 0, ABCB1 block -1, ABCG2 block -8, ROMK mod -4.4* and Calb biofilm kill -11.
Nc1nc(SCC(=O)N2CCCC2)[nH]c(=O)c1NC(=O)c1cccs1 was read as zfTRPN1 agonist 2, TRPML3 ag 1 and Calb biofilm kill 24.

Screens from PubChem BioAssay.
